Laboratory results taken from ChEMBL document CHEMBL1150415 (J Med Chem, 2008).

Assays:
[1] = Ratio of AUC in Sprague-Dawley rat at 25 mg/kg, po to IC50 for TXB2 production in Sprague-Dawley rat whole blood; assay type: functional
[2] = tested on: Rattus norvegicus; assay: Inhibition of PGE2 production in carrageenan-stimulated rat air pouch model at 5 mg/kg, po after 6 hrs; assay type: functional
Procedure, shortened: (§1)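 Carrageenan was injected into a preformed air pouch 2 h after oral drug. Pouch contents were removed 6 h later and PGE2 was quantified.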

[3] = tested on: Rattus norvegicus; assay: Inhibition of PGE2 production in carrageenan-stimulated orally dosed rat air pouch model after 6 hrs; assay type: functional; conditions: po; procedure, shortened: as §1
[4] = tested on: Rattus norvegicus; assay: Inhibition of carrageenan-induced paw edema in po dosed Sprague-Dawley rat administered 2 hrs before carrageenan challenge; assay type: functional
[5] = Inhibition of cytosolic phospholipase A2alpha by GLU micelle assay
Procedure, shortened: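 Micellar assay with 7-hydroxycoumarinyl-γ-linolenate (GLU) substrate, presenting inhibitor and substrate to the enzyme in high-lipid micelles. Each run gives the mean of duplicate assays, and values come from at least two runs.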

[6] = tested on: Blood; assay: Inhibition of TXB2 production in Sprague-Dawley rat whole blood; assay type: functional, tissue-based
Procedure, shortened: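 Rat whole blood stimulated with calcium ionophore A23187 at 5 µM, with thromboxane B2 measured. Each run gives the mean of triplicate assays, and values come from at least two runs.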

[7] = Plasma concentration in collagen-induced arthritis mouse model at 100 mg/kg, po twice daily after 1.5 hrs; assay type: ADME, organism-based; set-up: dose 100 mg/kg, route oral
[8] = tested on: Mus musculus; assay: Plasma concentration in collagen-induced arthritis mouse model at 100 mg/kg, po twice daily after 12 to 14 hrs; assay type: ADME, organism-based; set-up: dose 100 mg/kg, route oral; conditions: in vivo

IC50 [5]: 150 nM
IC50 [6]: 160 nM
concentration at 1.5 h [7]: 4080 ng/mL
Cp [8]: 531 ng/mL
SMILES: O=C(O)c1ccc(OCCc2c(CCNS(=O)(=O)Cc3ccc(Cl)c(Cl)c3)n(C(c3ccccc3)c3ccccc3)c3ccc(Cl)cc23)cc1 [ECOPLADIB]
Ratio [1]: 18 h
inhibition in vivo at 5 mg/kg [2]: < 10%
ED50 [3]: 10 mg/kg
ED50 [4]: 40 mg/kg
